Molecules are shown by their SMILES. Where only a bound is given, the exact number is not on record here.

The target in data set [1] is T1, Aryl hydrocarbon receptor (Homo sapiens, UniProt P35869).
T1 sequence (P35869 whole entry): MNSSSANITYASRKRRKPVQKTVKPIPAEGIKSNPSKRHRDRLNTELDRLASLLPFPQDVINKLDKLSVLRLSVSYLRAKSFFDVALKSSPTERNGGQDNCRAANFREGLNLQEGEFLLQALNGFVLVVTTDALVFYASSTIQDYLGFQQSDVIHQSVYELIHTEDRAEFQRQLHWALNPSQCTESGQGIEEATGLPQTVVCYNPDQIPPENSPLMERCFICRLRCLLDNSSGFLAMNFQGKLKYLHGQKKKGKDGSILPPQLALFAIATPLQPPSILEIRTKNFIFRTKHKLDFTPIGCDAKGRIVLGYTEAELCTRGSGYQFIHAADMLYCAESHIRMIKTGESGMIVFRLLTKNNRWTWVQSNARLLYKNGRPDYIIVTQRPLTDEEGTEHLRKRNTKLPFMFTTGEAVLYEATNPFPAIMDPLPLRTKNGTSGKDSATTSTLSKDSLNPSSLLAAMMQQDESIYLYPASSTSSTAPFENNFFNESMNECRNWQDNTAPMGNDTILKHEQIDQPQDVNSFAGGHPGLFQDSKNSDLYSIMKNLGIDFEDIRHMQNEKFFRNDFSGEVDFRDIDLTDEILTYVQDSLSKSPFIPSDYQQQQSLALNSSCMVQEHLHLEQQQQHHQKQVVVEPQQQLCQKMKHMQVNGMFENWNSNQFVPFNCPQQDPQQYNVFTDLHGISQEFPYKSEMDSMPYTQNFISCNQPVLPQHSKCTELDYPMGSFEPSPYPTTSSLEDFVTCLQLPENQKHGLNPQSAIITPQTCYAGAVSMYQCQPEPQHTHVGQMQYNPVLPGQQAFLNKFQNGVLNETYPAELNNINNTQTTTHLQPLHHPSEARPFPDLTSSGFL
Kind of data set: Agonist activity at AhR in human HepG2 cells co-transfected with pSELECT-zeo-Lucia and CYP1A1 assessed as induction of receptor transactivation incubated for 24 hrs by luciferase reporter gene assay. Type of data set: cell-based.

For data set [2], the target named is T1, Aryl hydrocarbon receptor. Conditions: HepG2, human, 24 h, read-out: RUmax.
Data set [3] concerns the target T1, Aryl hydrocarbon receptor. Conditions: HepG2, human, 24 h, read-out: RUmax. The source holds these as a separate data set.
In data set [4] the test system is HepG2. Kind of data set: Cytotoxicity against human HepG2 cells harboring AhR assessed as reduction in cell viability at 0.1 to 10 uM measured for 24 to 72 hrs by MTT assay. In kind it is cell-based. Conditions: hepg2, 10 µM, dose lower 0.1 µM, time lower 24 hrs, dose upper 10 µM, time upper 72 hrs. The procedure, abridged: (§1)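 AhR-HepG2 cells were treated for 24–72 h with compounds at 0.1, 1.0, 5.0 and 10.0 µM, some also at 2.5 and 7.5 µM. MTT at 0.5 mg/mL was added and plates incubated at 37 °C. Formazan was dissolved in DMSO and absorbance read at 490 nm. Viability below 85% of vehicle counted as cytotoxic. One-way ANOVA with Dunnett's test; mean ± SEM, n≥3.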

Data set [5] addresses T1, Aryl hydrocarbon receptor. Conditions: HepG2, human, 24 h, read-out: RUmax. This is another data set of the same source.
Data set [6] is described as follows: Cytotoxicity against human HepG2 cells harboring AhR assessed as reduction in cell viability at > 5 uM measured for 24 hrs by MTT assay relative to control. In kind it is cell-based. Conditions: read-out: INH. The gist of the method: as §1
Data set [7] concerns the target T1, Aryl hydrocarbon receptor. Conditions: HepG2, human, 24 h, read-out: RUmax. The source holds these as a separate data set.
The target in data set [8] is T1, Aryl hydrocarbon receptor. Conditions: HepG2, human, 24 h, read-out: RUmax. This is another data set of the same source.
The target of data set [9] is T1, Aryl hydrocarbon receptor. Kind of data set: Antagonist activity at AhR in human HepG2 cells co-transfected with pSELECT-zeo-Lucia and CYP1A1 assessed as inhibition of FICZ-induced receptor transactivation at 30 uM incubated for 24 hrs by luciferase reporter gene assay relative to control. Type of data set: cell-based. Conditions: hepg2, 24 h.
Data set [10] addresses T1, Aryl hydrocarbon receptor. Kind of data set: Antagonist activity at AhR in human HepG2 cells assessed as inhibition of FICZ-induced AhR transcriptional activity incubated for 24 hrs by Quanti-Luc reagent based luminescence assay. In kind it is cell-based.
For data set [11], the system named is HepG2. Briefly: Cytotoxicity against human HepG2 cells harboring AhR assessed as reduction in cell viability at 0.1 to 10 uM measured after 24 hrs by MTT assay. In kind it is cell-based. Conditions: hepg2, 24 h, dose 0.1-10 µM. The procedure, abridged:
as §1

In the case of `Oc1ccccc1C(c1ccc(Br)cc1)c1ccccn1` (stereo not drawn), in data set [1], the EC50 is above 1000 µM. For the same compound, the inhibition at 10 µM in [2] was 117%. For the same compound, in [3], the activity at 10 µM is 7.99%.
`COc1ccc(C(c2ccccn2)c2c[nH]c3ccccc23)cc1` (stereo not drawn): the concentration giving a half-maximal response (EC50) in data set [1] stood at 21.7 µM. In addition, in the data set on HepG2 [4], the Activity entry is “Non-Toxic”. Also, in [3], the activity at 10 µM stood at 114%.
Turning to `CC(=O)Oc1ccc(C(c2ccc(Br)cc2)c2ccccn2)cc1` (stereo not drawn), the half-maximal effective concentration (EC50) in data set [1] was above 1000 µM. Further, in data set [2], the inhibition at 10 µM was 143%. The activity at 10 µM in data set [3] was 6.32%.
For the compound `COc1ccc(C(c2ccccn2)c2cccs2)cc1` (stereo not drawn), in [1], the half-maximal effective concentration (EC50) is above 50 µM. In [2], the inhibition at 10 µM worked out at 137%. In addition, the Activity entry in the data set with HepG2 [4] is on record as “Non-Toxic”. In data set [3], the activity at 10 µM was 10.5%.
As for `CC(=O)Oc1ccc(C(c2ccccn2)c2c(OC(C)=O)ccc3ccccc23)cc1` (stereo not drawn), the concentration for a half-maximal effect (EC50) in data set [1] was above 200 µM. Also, the inhibition at 10 µM in data set [2] was 144%. Moreover, in [3], the activity at 10 µM is 5.17%.
On to `CC(=O)Oc1ccc(C(c2ccccn2)n2nnc3ccccc32)cc1` (stereo not drawn), for which the EC50 in data set [1] was above 100 µM. Moreover, in data set [2], the inhibition at 10 µM turned out to be 142%. The activity at 10 µM in data set [3] is 9.23%.
`CC(=O)Oc1ccc(C(c2ccc(Cl)cc2)c2ccccn2)cc1` (stereo not drawn): the EC50 in [1] is above 1000 µM. The inhibition at 10 µM in [2] is 128%. Also, the activity at 10 µM in data set [3] was found to be 6.26%.
For the compound `Cc1ccc(C(c2ccc(O)cc2)c2ccccn2)cc1` (stereo not drawn), the concentration giving a half-maximal response (EC50) in data set [1] was above 100 µM. Moreover, the inhibition at 10 µM in data set [2] came out at 139%. Moreover, in data set [3], the activity at 10 µM is 7.09%.
On to `O=Cc1c2[nH]c3ccccc3c2cc2[nH]c3ccccc3c12`, for which, in data set [5], the Emax at 18 µM came to 100%.
On to `CC(=O)Oc1ccc(C(c2ccc(C)cc2)c2ccccn2)cc1` (stereo not drawn), for which the half-maximal effective concentration (EC50) in data set [1] was above 100 µM. Further, in data set [3], the activity at 10 µM was 9.42%.
For `CC(=O)Oc1ccc(C(c2ccc(Br)cc2)c2cccc[n+]2[O-])cc1` (stereo not drawn), in [1], the half-maximal effective concentration (EC50) was above 100 µM. Besides, the inhibition at 10 µM in [2] amounted to 106%. The activity at 10 µM in data set [3] was determined as 8.8%.
`Oc1ccc(C(c2ccc(Cl)cc2)c2ccccn2)cc1` (stereo not drawn): the EC50 in data set [1] is above 100 µM. The activity at 10 µM in [3] amounted to 6.59%.
Consider `Oc1ccccc1C(c1ccc(Cl)cc1)c1ccccn1` (stereo not drawn), for which the EC50 in [1] was above 1000 µM. Also, the inhibition at 10 µM in data set [2] was 115%. In addition, the activity at 10 µM in [3] came to 7.18%.
`CC(=O)Oc1ccc(C(c2ccc(C(C)(C)C)cc2)c2cccc[n+]2[O-])cc1` (stereo not drawn): the cytotoxicity at 24 h in data set [6] was 50%. Besides, the activity at 1 µM in data set [7] was 6.1%. In addition, the inhibition at 1 µM in data set [8] was 120%.
Consider `CC(=O)Oc1ccc(C(c2ccc(F)cc2)c2cccc[n+]2[O-])cc1` (stereo not drawn), for which, in [1], the concentration giving a half-maximal response (EC50) is above 1000 µM. For the same compound, the inhibition at 10 µM in data set [2] was 92.4%. In addition, the activity at 10 µM in data set [3] amounted to 6.51%.
In the case of `CC(C)(C)c1ccc(C(c2ccc(O)cc2)c2ccccn2)cc1` (stereo not drawn), in [6], the cytotoxicity at 24 h is above 90%. The activity at 1 µM in data set [7] turned out to be 6.89%. For the same compound, in data set [8], the inhibition at 1 µM is 113%.
On the same counts, the results for `CC(=O)Oc1ccc(C(c2ccc(C(C)(C)C)cc2)c2ccccn2)cc1` (stereo not drawn) are 50%, 5.32% and 113%.
For `CC(=O)Oc1ccc(C(c2ccc(C(F)(F)F)cc2)c2ccccn2)cc1` (stereo not drawn), in that order: 50%, 7.71% and 117%.
With `CC(C)(C)c1ccc(C(c2ccccn2)c2ccccc2O)cc1` (stereo not drawn), the half-maximal effective concentration (EC50) in [1] is above 1000 µM. For the same compound, in data set [3], the activity at 10 µM was 6.81%.
Regarding `COc1ccc(C(O)(c2ccccn2)c2ccc3ccccc3n2)cc1` (stereo not drawn), the Activity entry with HepG2 [4] is reported as “Non-Toxic”.
Take `Cc1ccccc1/N=N/c1ccc(NC(=O)c2ccnn2C)c(C)c1`: in data set [9], the RUmax was determined as 54.5%. For the same compound, the half-inhibitory concentration (IC50) in data set [10] came out at 2.43 µM.
For `Oc1ccccc1C(c1ccc(F)cc1)c1ccccn1` (stereo not drawn), the EC50 in [1] is above 1000 µM. Also, the inhibition at 10 µM in data set [2] was determined as 112%. In data set [3], the activity at 10 µM was determined as 6.89%.
`CC(=O)Oc1ccc(C(c2ccc(Cl)cc2)c2cccc[n+]2[O-])cc1` (stereo not drawn): the EC50 in data set [1] was above 200 µM. Moreover, the inhibition at 10 µM in [2] is 78.8%. Further, the activity at 10 µM in [3] came out at 7.78%.
`Oc1ccc(C(c2ccc(Br)cc2)c2ccccn2)cc1` (stereo not drawn): in data set [1], the half-maximal effective concentration (EC50) was above 100 µM. Besides, the activity at 10 µM in [3] came out at 7.71%.
As to `Oc1ccc(C(c2ccccn2)c2c(O)ccc3ccccc23)cc1` (stereo not drawn), in the data set with HepG2 [4], the Activity entry is on record as “Non-Toxic”.
With `CC(=O)Oc1ccc(C(c2ccc(F)cc2)c2ccccn2)cc1` (stereo not drawn), in [1], the EC50 is above 100 µM. The inhibition at 10 µM in data set [2] was determined as 118%. For the same compound, in data set [3], the activity at 10 µM was 8.77%.
Regarding `Oc1ccc(C(c2ccc(F)cc2)c2ccccn2)cc1` (stereo not drawn), the EC50 in data set [1] is above 400 µM. In addition, the activity at 10 µM in data set [3] is 7.79%.
With `CC(=O)Oc1ccc(C(c2ccc(C)cc2)c2cccc[n+]2[O-])cc1` (stereo not drawn), the EC50 in [1] is above 200 µM. Further, the inhibition at 10 µM in data set [2] amounted to 93.3%. In addition, the activity at 10 µM in data set [3] was determined as 6.28%.
Regarding `CC(=O)Oc1ccc(C(c2ccccn2)c2c[nH]c3ccccc23)cc1` (stereo not drawn), the Activity entry in the data set on HepG2 [4] is recorded as “Non-Toxic”.
`COc1ccc(C(O)(c2ccc(C(F)(F)F)cc2)c2ccccn2)cc1` (stereo not drawn): in [1], the EC50 was determined as 52 µM. Further, the values for the Activity result in the data set with HepG2 [11] and in the data set on HepG2 [4] were “Toxic” and “Non-Toxic”, respectively. For the same compound, in data set [3], the activity at 10 µM came out at 26.6%.
For the compound `COc1ccc(C(c2ccccn2)n2nnc3ccccc32)cc1` (stereo not drawn), the EC50 in data set [1] was above 100 µM. Besides, in data set [3], the activity at 10 µM was determined as 8.86%.
Turning to `Cc1ccc(C(c2ccccn2)c2ccccc2O)cc1` (stereo not drawn), the EC50 in data set [1] was above 100 µM. Further, in data set [2], the inhibition at 10 µM was 114%. For the same compound, the activity at 10 µM in data set [3] was found to be 6.93%.
For the compound `COc1ccc(C(c2ccccn2)c2c(O)ccc3ccccc23)cc1` (stereo not drawn), the Activity result in the data set with HepG2 [4] is given as “Non-Toxic”.
For `Oc1ccc(C(c2ccccn2)c2cccs2)cc1` (stereo not drawn), the Activity entry in the data set on HepG2 [4] was “Non-Toxic”.
For `CC(=O)Oc1ccc(C(c2ccc(OC(C)=O)cc2)c2ccccn2)cc1` [BISACODYL], in [1], the EC50 was above 1000 µM. For the same compound, the inhibition at 10 µM in [2] was 107%. Moreover, the activity at 10 µM in data set [3] was 6.58%.

The record behind these values is ChEMBL document CHEMBL4706594, “Targeting the aryl hydrocarbon receptor with a novel set of triarylmethanes” (Eur J Med Chem, 2020).
